# Compound activity as filed in PubChem BioAssay.
# S100A4 MyoIIA: S100A4-myosin IIA interaction inhibition; P26447; S100A4/TAMRA-MyoIIA peptide fluorescence polarization; inhibition, % at 10.7 µM; 360,000 compounds, 0.14% hits;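 active = mean inhibition of at least 70% across replicates, with every replicate also reaching that level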
#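 Material: S100A4 monomer protein | Medium: HEPES pH 7.2 with CaCl2, KCl, NaCl, DTT, Triton | Reagent: Labelled myosin peptide probe, 5 nM | Doses: One dose per compound | Times: 5 min incubation before reading | Benchmarks: Neutral control DMSO, positive control TFP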
# ERAP1 HTS inh: inhibitors of human ERAP1 aminopeptidase. inhibition, % at 10.7 µM. recombinant ERAP1, Leu-AMC fluorescence, 60 min. 340,000 compounds, 0.15% hits. AID 652197. Q9NZ08;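 active = mean replicate inhibition of at least 30%, or all replicates individually reaching that 30% level; inactive = mean below 30% and not every replicate reaching it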;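 also: 0% = neutral control wells and 100% = L-leucinethiol positive control wells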
# Target sequence (Q9NZ08 whole entry, looked up): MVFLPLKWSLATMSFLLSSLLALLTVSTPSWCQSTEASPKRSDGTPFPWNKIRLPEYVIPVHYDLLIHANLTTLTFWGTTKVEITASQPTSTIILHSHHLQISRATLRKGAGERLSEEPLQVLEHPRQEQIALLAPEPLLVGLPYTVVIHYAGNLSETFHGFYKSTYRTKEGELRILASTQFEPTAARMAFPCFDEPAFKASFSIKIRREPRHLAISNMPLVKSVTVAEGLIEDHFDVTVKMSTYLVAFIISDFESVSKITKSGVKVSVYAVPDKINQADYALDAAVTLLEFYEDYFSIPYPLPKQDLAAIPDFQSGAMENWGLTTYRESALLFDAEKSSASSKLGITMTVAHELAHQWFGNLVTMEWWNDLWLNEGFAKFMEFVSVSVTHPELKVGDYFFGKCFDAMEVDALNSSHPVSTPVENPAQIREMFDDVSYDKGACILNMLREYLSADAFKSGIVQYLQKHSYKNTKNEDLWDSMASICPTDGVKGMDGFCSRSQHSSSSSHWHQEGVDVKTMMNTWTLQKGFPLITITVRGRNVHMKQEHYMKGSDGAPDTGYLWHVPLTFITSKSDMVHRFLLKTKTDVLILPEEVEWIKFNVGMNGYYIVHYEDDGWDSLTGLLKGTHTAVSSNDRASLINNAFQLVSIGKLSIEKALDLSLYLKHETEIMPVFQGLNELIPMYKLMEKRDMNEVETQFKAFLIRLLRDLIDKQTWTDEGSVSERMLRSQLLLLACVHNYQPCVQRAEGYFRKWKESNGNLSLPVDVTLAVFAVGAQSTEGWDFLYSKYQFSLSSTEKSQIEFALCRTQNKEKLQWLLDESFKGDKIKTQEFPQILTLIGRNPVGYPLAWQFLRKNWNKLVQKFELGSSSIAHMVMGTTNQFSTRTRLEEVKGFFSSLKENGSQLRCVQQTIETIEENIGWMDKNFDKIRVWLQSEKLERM
# ARNT TACC3 PPI: ARNT/TACC3 interaction disruption; 390,000 compounds, 0.66% hits; Q9Y6A5; AlphaScreen His-ARNT PAS-B/GST-TACC3 binding, luminescence; TACC3 fragment carries E629A point mutation; inhibition, % at 9.99 µM;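 active = mean inhibition of replicates at least 50% and at least half of replicates each reaching 50%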;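 also: 0% = complete ARNT plus TACC3 wells and 100% = ARNT alone without TACC3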
# PGC1a acetyl inh: lowers PGC1a acetylation signal in U2OS cells | AlphaScreen anti-acetyl-lysine; with virally co-expressed GCN5 acetyltransferase | inhibition, % at 15.6 µM | 350,000 compounds, 0.17% hits;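 active = every replicate shows inhibition of at least 40%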;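 also: 0% = neutral control wells and 100% = positive control wells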
# CASP6 VEID inh: caspase-6 (human) enzyme inhibition. purified caspase-6, Z-VEID-R110 cleavage fluorescence. inhibition, % at 12.5 µM. 350,000 compounds, 0.53% hits;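 active = mean inhibition across replicates at least about 35%, with every replicate also reaching that limit, limit read from the data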;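 also: 0% = median of neutral control wells and 100% = no fluorescence left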
# Ecoli rRNA inh: inhibitors of bacterial rRNA selective over humanized ribosomes. GFP signal change (wild-type ribosome), % (concentration not given with the values). 350,000 compounds, 1.6% hits. E. coli WT GFP vs humanized-ribosome RFP mutants, fluorescence, 24 h; stronger effect = lower value; DMSO median 0, no signal -100;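 active = significant combined selectivity score with lowered wild-type GFP, culture density cut under 30%, mutant RFP and density less affected; inactive = any of these conditions unmet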
# * = called active by the depositor; nt = no result shown; ! = not confirmed by another sample. Sampled rows, rich in hits. Any-hit rate of the full collection: about 2.4%.
SMILES,S100A4 MyoIIA,ERAP1 HTS inh,ARNT TACC3 PPI,PGC1a acetyl inh,CASP6 VEID inh,Ecoli rRNA inh
C[C@@H]1CN([C@@H](C)CO)C(=O)c2cc(C3=CCCC3)cnc2O[C@@H]1CN(C)C,-7,-1,3,13,-1,5
O=C(Nc1ccccc1Cl)N1[C@@H]2CNc3ccccc3[C@@H]2[C@@H]1CO,2,-1,3,12,-3,-3
COc1ccccc1C#Cc1ccc2c(c1)O[C@@H](CN(C)Cc1cccnc1)[C@H](C)CN([C@@H](C)CO)S2(=O)=O,4,-2,-5,44*,-3,-8
COCCNC(=O)C[C@H]1CC[C@@H]2[C@H](COC[C@H](O)CN2S(=O)(=O)c2ccccc2C)O1,9,-6,4,0,-7,3
Cc1[nH]c2ccccc2c1C(=O)/C=C/c1ccccc1,nt,nt,3,71*,nt,nt
COc1ccccc1-c1cn(CC[C@H]2CC[C@H](NS(=O)(=O)c3ccccc3C)[C@@H](CO)O2)nn1,5,-17,2,-7,1,-6
O=C(Cc1cccnc1)N1CC(=O)N2[C@H](CO)[C@@H](c3ccc(-c4cccc(F)c4)cc3)[C@@H]2C1,nt,nt,nt,nt,nt,4
Cc1cccc(NC(=O)CCC(=O)N/N=C/c2ccc(O)cc2O)c1,0,4,60*,-51,-5,-12
COc1ccc2nc(-n3c(O)c(C4=c5ccccc5=NC4=O)[nH]c3=S)sc2c1,-4,1,-25,-1,3,-44*
COc1ccc2c3c(n(C)c2c1)[C@H](CO)NCC31CCN(Cc2cc(F)ccc2F)CC1,0,0,nt,-50,3,-1
CO[C@@H]1CN(C)C(=O)c2cc(NS(C)(=O)=O)ccc2OC[C@H](C)N(CC2CC2)C[C@H]1C,2,-3,-4,10,-3,-1
COCCNC(=S)N(CCc1c(C)[nH]c2ccc(F)cc12)Cc1cccs1,-3,-1,3,nt,2,-47
CNC(=O)C[C@H]1CC[C@@H]2[C@@H](COc3ccc(NC(=O)Nc4ccc(F)cc4)cc3C(=O)N2C)O1,11,-3,-1,6,0,2
CC(C)c1ccc(/C=C/C(=O)N2CCOCC2)cc1,1,-1,-1,6,0,9
O=C1c2ccccc2C(=O)c2c(O)c(O)cc(O)c21,-24,0,nt,-7,41*,-53
O=C(/C=C/c1ccc2c(c1)OCCCO2)c1ccccc1O,0,-2,0,nt,0,-33*
O=S1(=O)CC(O)C(O)CS1 (stereo unspecified),3,65*,nt,nt,-2,nt
CCC(C)NCCOCCOc1ccc(Cl)c2ccccc12 (stereo unspecified),-7,5,-1,-3,-1,-53*
CC1(C)COC(/C=C/c2cccc([N+](=O)[O-])c2)=N1,3,0,8,nt,46*,9
Nc1ccc(C2(c3ccc(N)cc3)c3ccccc3C(=O)c3ccccc32)cc1,-4,nt,-1,nt,4,-32*
Nc1nn(-c2ccccc2)c(N)c1N=Nc1ccc2c(c1)OCO2,nt,nt,18,nt,nt,nt
CC(C)NC(=O)Nc1cccc2c1O[C@H](CN(C)C)[C@H](C)CN(C)C2=O,nt,nt,nt,nt,nt,1
Cc1ccc(S(=O)(=O)N2CCCOC2CNC(=O)C(=O)NCCCn2ccnc2)cc1 (stereo unspecified),-8,14,78*,nt,-47,nt
C[C@@H]1CN([C@H](C)CO)C(=O)c2cc(NC(=O)Cn3cnnn3)ccc2O[C@H]1CN(C)C(=O)Nc1ccccc1,1,-1,-4,1,2,4
CCCNC(=O)C[C@@H]1CC[C@@H]2[C@@H](COc3ccc(NC(=O)C4CCCC4)cc3C(=O)N2C)O1,-5,0,-4,1,0,1
SMILES,S100A4 MyoIIA,ERAP1 HTS inh,ARNT TACC3 PPI,PGC1a acetyl inh,CASP6 VEID inh,Ecoli rRNA inh
O=C(Nc1nnc(-c2ccco2)o1)c1cccc(N2C(=O)CCC2=O)c1,-3,3,49*,3,1,22
Cc1ccc(OCCn2c(=S)[nH]c3c(N)ncnc32)cc1,33,1,0,16,nt,-37*
COc1ccc(NC(=O)N(C)C[C@@H]2Oc3c(NC(=O)C4CC4)cccc3C(=O)N([C@@H](C)CO)C[C@H]2C)cc1,31,0,-6,-2,-1,3
Cc1nn(-c2ccccc2)nc1C(=O)Nc1nnc(C(F)(F)F)s1,0,0,-2,1,-1,-32*
C[C@H](CO)N1C[C@H](C)[C@@H](CN(C)Cc2ccccc2F)Oc2cc(C3=CCCC3)ccc2S1(=O)=O,-8,0,nt,7,1,5
COc1ccc2nc3cc(Cl)ccc3c(Nc3cc(CN4CCCC4)c(O)c(CN4CCCC4)c3)c2n1,2,-1,nt,72*,5,nt
Cc1ccc(NC(=O)Nc2ccc3c(c2)N(C)C(=O)CS3)cc1C,1,1,-1,-3,-3,-13*
COc1ccccc1C#Cc1ccc2c(c1)O[C@@H](CN(C)C)[C@@H](C)CN([C@@H](C)CO)S2(=O)=O,4,-3,2,-37,48*,5
N#C[C@H]1[C@H](c2ccccc2)[C@@H](CO)N1C(=O)CN1CCOCC1,-4,-3,-42,-3,-4,6
CC(NC(=O)/C(C#N)=C/c1ccc(OCC(=O)O)cc1)c1ccccc1 (stereo unspecified),-5,35*,1,nt,0,-31
S=c1[nH]nc(NCCCN2CCOCC2)s1,8,86*,-2,nt,-7,11
CN1C(=O)c2cc(NC(=O)c3ccc(Cl)cc3)ccc2OC[C@H]2O[C@H](CC(=O)O)CC[C@@H]21,nt,nt,nt,8,nt,-1
Oc1ccc2c(c1)OCC1(O)Cc3cc(O)c(O)cc3C21 (stereo unspecified),-1,7,1,-2,31,nt
CCOC(=O)C1CCCN(S(=O)(=O)c2ccc(S(=O)(=O)N3CCCC3)cc2)C1 (stereo unspecified),6,2,-13,-1,1,7
O=C(N[C@@H]1CC[C@@H](CCNS(=O)(=O)Cc2ccccc2)O[C@H]1CO)c1ccccc1F,45,-1,12,3,0,1
CCCn1cc(S(=O)(=O)c2ccc(Cl)cc2)c(=O)c2cc(OC)ccc21,-2,1,-2,-1,1,-28*
COc1ccc(NCC(=O)Nc2ccc(Cl)cc2C)c(OC)c1,-23,1,14,5,-1,-19*
COc1ccc(C(=O)N/C(=C/c2cccs2)C(=O)NC(C)(C)C)cc1OC,-1,-1,-3,67*,2,21
O=C(N/N=C/c1ccc(O)c(O)c1)c1ccc(CSc2cccc3cccnc23)cc1,9,4,23,24,4,-16*
